From ChEMBL document CHEMBL5260830, “Breakthroughs in neuroactive steroid drug discovery” (Bioorg Med Chem Lett, 2018) come the findings set out here.

In general, pIC50 refers to −log10 of the IC50, conventionally taken in molar units. A higher pIC50 goes with a small IC50. Usually ED50 stands for the midpoint of the dose-response relation.

Molecules are shown by their SMILES. pIC50: −log10 of the molar value.

Series [1] concerns the target GABA-A receptor; anion channel. Kind of series: Displacement of [35S]-TBPS from rat synaptosomes GABAA receptor incubated for 90 mins by liquid scintillation counting method. The series is classed as subcellular, Synaptosome. (Displacement assays read how much labelled ligand stays bound in the presence of the test substance.)
The target of series [2] is GABA-A receptor; anion channel. Description: Displacement of [35S]-TBPS GABAA receptor in Wistar rat brain membrane incubated for 60 mins by competitive binding assay. The class given is cell membranes.
Series [3] addresses GABA-A receptor; anion channel (Homo sapiens) (UniProt P14867+P47870+P18507+P28472+P48169+Q99928+Q9UN88+P34903+O00591+O14764+Q8N1C3+P18505+P78334+P47869+P31644+Q16445). Description: Potentiation of NAS mediated GABA (unknown origin) tonic effect assessed as fold potentiation. The class given is protein-complex assay. As to conditions: filed as activator.
The species named for series [4] is Mus musculus. Kind of series: Anticonvulsant activity in 6-Hz induced seizure mouse model assessed as protection against 6-Hz induced seizure. The class given is functional. Put shortly: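 Tonic currents recorded from voltage-clamped ([…]) dentate gyrus granule cells of wild-type female mice. Value is fold potentiation of the mean normalized tonic response to 1 µM GABA, from four to eight cells per steroid and concentration. Anticonvulsant ED50 determined in the mouse 6-Hz psychomotor seizure model.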

Series [5] concerns the target Glutamate NMDA receptor; GRIN1/GRIN2B (Homo sapiens, UniProt Q05586+Q13224). Kind of series: Inhibition of GluN1/GluN2B NMDA receptor (unknown origin) expressed in HEK293 cells. The class given is cell-based. Put shortly:
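Potency measured in HEK293 cells transfected with rat GluN1 and GluN2B subunits.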

Series [6] in a line: Permeability coefficient across apical to basolateral side in human Caco-2 cells assessed as drug recovery at pH 7.4. The series is classed as ADME, cell-based. The following applies: Caco-2, pH 7.4, read-out: Drug recovery. (Caco-2 cells form a polarised layer with tight junctions and transporters.)
Series [7] in a line: Permeability coefficient across apical to basolateral side in human Caco-2 cells at pH 7.4. The series is classed as ADME, cell-based. The following applies: Caco-2, pH 7.4, read-out: permeability.

Glutamate NMDA receptor; GRIN1/GRIN2B, sequence (Q13224 whole entry, other chains not shown): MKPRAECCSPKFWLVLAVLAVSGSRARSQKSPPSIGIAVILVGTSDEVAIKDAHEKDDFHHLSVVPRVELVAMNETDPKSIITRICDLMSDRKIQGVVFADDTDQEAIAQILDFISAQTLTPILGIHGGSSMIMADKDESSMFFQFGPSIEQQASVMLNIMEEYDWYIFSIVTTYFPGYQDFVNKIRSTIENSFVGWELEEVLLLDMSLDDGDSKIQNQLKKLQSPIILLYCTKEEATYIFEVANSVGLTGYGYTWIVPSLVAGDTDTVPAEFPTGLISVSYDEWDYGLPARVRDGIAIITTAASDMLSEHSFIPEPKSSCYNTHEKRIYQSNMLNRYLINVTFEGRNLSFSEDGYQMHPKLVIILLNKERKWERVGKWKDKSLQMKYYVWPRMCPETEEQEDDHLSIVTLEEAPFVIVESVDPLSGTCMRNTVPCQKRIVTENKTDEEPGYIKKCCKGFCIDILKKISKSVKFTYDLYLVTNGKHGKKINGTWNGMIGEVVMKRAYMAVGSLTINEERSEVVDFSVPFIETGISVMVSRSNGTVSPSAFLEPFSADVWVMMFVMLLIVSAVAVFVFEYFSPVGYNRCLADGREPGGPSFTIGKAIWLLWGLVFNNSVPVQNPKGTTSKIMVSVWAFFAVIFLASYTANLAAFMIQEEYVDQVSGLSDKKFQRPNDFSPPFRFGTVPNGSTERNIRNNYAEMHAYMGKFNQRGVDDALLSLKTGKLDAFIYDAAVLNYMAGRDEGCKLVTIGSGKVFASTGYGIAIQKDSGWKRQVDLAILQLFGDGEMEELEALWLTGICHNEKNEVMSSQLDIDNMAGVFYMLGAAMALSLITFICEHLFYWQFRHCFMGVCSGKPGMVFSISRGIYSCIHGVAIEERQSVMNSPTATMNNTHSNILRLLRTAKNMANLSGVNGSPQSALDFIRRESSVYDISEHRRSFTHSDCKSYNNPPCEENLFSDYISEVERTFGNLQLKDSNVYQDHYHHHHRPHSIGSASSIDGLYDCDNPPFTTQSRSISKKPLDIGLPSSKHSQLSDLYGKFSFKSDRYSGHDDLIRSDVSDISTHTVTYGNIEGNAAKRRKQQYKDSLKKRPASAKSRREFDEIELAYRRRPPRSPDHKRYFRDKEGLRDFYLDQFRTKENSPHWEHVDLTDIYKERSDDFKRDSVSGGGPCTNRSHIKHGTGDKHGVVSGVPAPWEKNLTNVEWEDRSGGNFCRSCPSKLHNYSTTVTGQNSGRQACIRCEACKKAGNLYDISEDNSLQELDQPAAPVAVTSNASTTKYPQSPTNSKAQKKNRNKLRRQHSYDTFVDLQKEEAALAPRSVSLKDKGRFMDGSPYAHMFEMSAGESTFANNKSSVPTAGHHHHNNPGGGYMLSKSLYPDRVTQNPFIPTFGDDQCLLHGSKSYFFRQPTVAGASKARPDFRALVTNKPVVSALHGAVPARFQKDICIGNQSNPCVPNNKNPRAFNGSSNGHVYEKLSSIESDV

Compound `CC(=O)[C@H]1CC[C@H]2[C@@H]3CC[C@@H]4C[C@H](O)C[C@@H]5O[C@H](C[C@]12C)[C@@H]3[C@]45C` had a negative logarithm of the IC50 (pIC50) in series [1] of 6.31.
Turning to `CC(=O)[C@H]1CC[C@H]2[C@@H]3CC[C@H]4C[C@@H]5O[C@@H]5C[C@]4(C)[C@H]3CC[C@]12C`, in series [2], the pIC50 was 6.59.
For `CC(=O)[C@H]1CC[C@H]2[C@@H]3CC[C@H]4C[C@@H](O)CC[C@]4(C)[C@H]3CC[C@]12C` [SEPRANOLONE], the fold change (FC) in series [3] came out at 0.76. For the same compound, the ED50 in series [4] was over 100 mg/kg.
In turn, `CC(=O)[C@H]1CC[C@H]2[C@@H]3CCC4=C[C@H](O)C[C@@H]5O[C@H](C[C@]12C)[C@@H]3[C@]45C` gave a negative logarithm of the IC50 (pIC50) in series [1] of 7.14.
For the compound `C[C@@]12CCC[C@H]1[C@@H]1CC[C@@H]3C[C@H](NC(=O)O)CC[C@]3(C)[C@H]1CC2`, in series [5], the negative logarithm of the IC50 (pIC50) is 4.66.
On to `CC(=O)[C@H]1CC[C@H]2[C@@H]3C[C@H]4OC[C@@]5(CC[C@@H](O)CC45)[C@H]3CC[C@]12C` (some centres not stated), for which, in series [1], the pIC50 is 6.85.
With `CC(=O)[C@H]1CC[C@H]2[C@@H]3CC[C@@H]4C[C@H](O)CC[C@]4(C)[C@H]3CC[C@]12C` [ELTANOLONE], in series [3], the fold change (FC) worked out at 2.24. Also, in series [4], the 50% effective dose (ED50) worked out at 7.7 mg/kg.
`CC(=O)[C@H]1CC[C@H]2[C@@H]3CC[C@H]4C[C@H](O)C[C@H]5O[C@H](C[C@]12C)[C@@H]3[C@]45C` gave a pIC50 in series [1] of 7.03.
For the compound `C[C@@]12CCC[C@H]1[C@@H]1CC[C@@H]3C[C@H](NC(=O)CC(=O)O)CC[C@]3(C)[C@H]1CC2`, the negative-log IC50 (pIC50) in series [5] was 4.81.
In series [2], `COCC(=O)[C@H]1CC[C@H]2[C@@H]3CC[C@H]4C[C@@H]5O[C@@H]5C[C@]4(C)[C@H]3CC[C@]12C` gave a pIC50 of 6.20.
`CC(=O)[C@H]1CC[C@H]2[C@@H]3CC[C@@H]4C[C@H](OC(=O)[C@@H](N)CCC(=O)O)CC[C@]4(C)[C@H]3CC[C@]12C` showed a pIC50 in series [5] of 4.29.
In series [2], `COCCC(CO)(CCOC)C(=O)[C@H]1CC[C@H]2[C@@H]3CC[C@H]4C[C@@H]5O[C@@H]5C[C@]4(C)[C@H]3CC[C@]12C` had a pIC50 of 5.30.
As to `C[C@@]12CCC[C@H]1[C@@H]1CC[C@@H]3C[C@H](NC(=O)[C@@H](N)CC(=O)O)CC[C@]3(C)[C@H]1CC2`, the recovery in series [6] is under 50%. In series [5], this compound showed a pIC50 of 6.00. Further, the Papp A→B in series [7] was 0.22 ×10⁻⁶ cm/s.
In the case of `C[C@]12CC[C@@H](O)C[C@@H]1CC[C@@H]1[C@@H]2CC[C@]2(C)[C@@H](C(=O)CO)CC[C@@H]12`, in series [3], the fold change (FC) was 3.52. Moreover, the ED50 in series [4] was found to be 5 mg/kg.
As for `C[C@@]12CCC[C@H]1[C@@H]1CC[C@@H]3C[C@H](NC(=O)[C@@H](N)CCC(=O)O)CC[C@]3(C)[C@H]1CC2`, the recovery in series [6] was under 50%. In series [5], the negative-log IC50 (pIC50) is 5.85. The Papp A→B in series [7] was determined as 0.22 ×10⁻⁶ cm/s.
As to `CC(=O)[C@H]1CC[C@H]2[C@@H]3CC[C@H]4C[C@H](O)CC[C@]4(C)[C@H]3C(=O)C[C@]12C` [ALFAXALONE], the fold change (FC) in series [3] amounted to 1.98. In series [4], the ED50 was 8.8 mg/kg.
`CC(=O)[C@H]1CC[C@H]2[C@@H]3CC[C@H]4C[C@H](O)CC[C@]4(C)[C@H]3CC[C@]12C` [BREXANOLONE]: the pIC50 in series [1] was 7.07. Further, the fold change (FC) in series [3] amounted to 4.36. In series [4], the ED50 amounted to 4.2 mg/kg.
